Assay outcomes deposited in PubChem BioAssay by The Scripps Research Institute Molecular Screening Center.
PRMT1 inh – PRMT1 methyltransferase inhibitors, primary screen, biochemical, fluorescence polarization; recombinant PRMT1, activity-based probe fluorescence polarization; AID 652257, 2013; Protein arginine N-methyltransferase 1 (Homo sapiens), Q99873; inhibition, % at 2.79 µM; 370,000 tested, 1.3% active;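 active means inhibition above about 21% made by adding two undisclosed values, limit read from the data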
ABHD4 inh – ABHD4 inhibitors, primary screen, biochemical, fluorescence polarization, mouse; AID 720543, 2013; 370,000 tested, 0.54% active; purified mABHD4, FP-Rh probe fluorescence polarization; (Lyso)-N-acylphosphatidylethanolamine lipase (Mus musculus), Q8VD66; inhibition, % at 8.92 µM;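 active means inhibition exceeding the mean over every tested compound plus 3 SD, cut at about 30% in these data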;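 further: 0% = plate median of compound wells and 100% = S159A mutant with DMSO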
Target sequence (Q8VD66 whole entry, looked up): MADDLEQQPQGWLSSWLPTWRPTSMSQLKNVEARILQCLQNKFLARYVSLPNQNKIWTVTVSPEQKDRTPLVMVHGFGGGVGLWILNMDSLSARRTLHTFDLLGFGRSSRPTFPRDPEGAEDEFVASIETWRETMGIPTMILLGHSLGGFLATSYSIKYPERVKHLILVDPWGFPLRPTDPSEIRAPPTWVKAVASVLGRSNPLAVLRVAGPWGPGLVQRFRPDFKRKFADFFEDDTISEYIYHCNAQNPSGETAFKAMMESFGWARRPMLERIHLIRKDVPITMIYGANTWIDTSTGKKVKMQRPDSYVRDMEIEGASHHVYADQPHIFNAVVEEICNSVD
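Assay system: mouse ABHD4 enzyme, wild type / Also added: fluorescent activity-based probe FP-Rh / Doses: single nominal dose of 8.92 µM, 0.89% DMSO final / Timing: 45 min compound pre-incubation plus 60 min probe step, 25 °C / Signal: FP readout, ex 525 nm / em 598 nm / Control set: S159A mutant/DMSO as 100%, compound-well median as 0%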
TCR CD3 inh – inhibitors of human TCR-CD3 interaction, primary screen, biochemical, fluorescence, TAMRA-labeled TCR probe; 360,000 tested, 0.37% active; inhibition, % at 9.4 µM; in the data active means inhibition above about 19%;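 further: recombinant mutant TCR 2C K166C tagged with TAMRA read by polarization; 0% = receptor in buffer alone and 100% = receptor with positive control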
SIAE primary – human SIAE inhibitors, primary screen, biochemical, fluorescence polarization, FP-Rh probe, 1536-well HTS. SIAE FP-Rh probe binding. 370,000 tested, 0.69% active. inhibition, % at 9.66 µM. AID 1053197, 2014;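 active means inhibition above a cutoff: mean of compounds within the control limits plus 3 SD of those, cut at about 17% in these data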;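 further: 0% = plate median of compound wells and 100% = probe without SIAE protein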
HTRA1 inhibitor – HTRA1 serine protease inhibitors, primary screen, biochemical, fluorescence polarization, HTS. recombinant HTRA1, FP-rhodamine activity-based probe. inhibition, % at 5.96 µM. AID 504803, 2011. 340,000 tested, 0.5% active. Q92743; in the data active means inhibition above about 36%;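 further: 0% = enzyme with DMSO and 100% = wells lacking enzyme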
PAD4 FP inh – human PAD4 inhibitors, primary screen, biochemical, fluorescence polarization, 1536-well format; AID 485272, 2010; inhibition, % at 6.36 µM; recombinant PAD4, RCA probe fluorescence polarization; 330,000 tested, 0.41% active;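 active means percent inhibition above a cutoff equal to the mean of all tested compounds plus 3 SD, cut at about 15% in these data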;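 further: 0% = PAD4 with RCA probe and DMSO and 100% = probe without PAD4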
PAD4 FP conf – human PAD4 inhibitors, confirmation, biochemical, fluorescence polarization. shares compounds with PAD4 FP inh. 1,200 tested, 28% active. recombinant PAD4, RCA probe fluorescence polarization. inhibition, % at 6.36 µM;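 active means mean inhibition across replicates above the hit cutoff set by the earlier primary screen, cut at about 15% in these data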;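 further: inhibitors block active-site labeling by the probe so polarization falls; 0% = PAD4 with probe and DMSO and 100% = probe without PAD4 enzyme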
The depositor's hits bear a star; . = no result given. Rows were chosen to be rich in hits. Some 2.9% of all compounds tested hit in one or more screens of this group.

SMILES	PRMT1 inh	ABHD4 inh	TCR CD3 inh	SIAE primary	HTRA1 inhibitor	PAD4 FP inh	PAD4 FP conf
O=C(/C=C/c1ccccc1)C1=C(O)C(=O)N(CCO)C1c1ccccc1[N+](=O)[O-] (stereo not given)	1	10	6	0	-1	24*	-1
CCCCc1ccc(-c2c(C#N)c(N)nc3c2CCCC3)s1	-4	5	11	2	-5	36*	1
Cc1ccc(S(=O)(=O)/N=C(/Sc2ccccc2C(=O)O)c2ccccc2)cc1	4	2	7	2	-2	18*	25*
Cc1cc(=O)oc2cc(NC(=O)c3cccc(S(C)(=O)=O)c3)ccc12	5	-1	13	-18	0	19*	20*
CC1=CC(C)(C)N(C(=O)CN2C(=O)c3ccccc3C2=O)c2ccccc21	-1	10	-7	-1	-2	-5	.
CC(/C=N/Nc1nc(C)cc(=O)[nH]1)=C\c1ccccc1	2	-1	-3	3	5	-1	.
CCc1ccc(OCC(=O)N/N=C2\CC(=O)c3ccccc32)cc1	.	.	.	.	9	25*	-8
O=C(C=Cc1ccccc1Cl)c1ccccc1	1	0	4	-6	-8	.	.
CCOC(=O)c1c(C)[nH]c(C(=O)N/N=C\c2ccccc2O)c1C	-1	-6	1	15	-4	4	.
COC(=O)[C@]1(CNC(C)=O)CC(=O)N(Cc2ccc(Cl)cc2)[C@@H]1c1ccc(OC)cc1	-5	-5	.	-3	.	.	.
O=C(COc1ccccc1)Nc1nc2cc3c(cc2s1)OCCO3	0	-13	6	-22	3	-6	.
COc1ccc(N=Nc2cc(C)c(O)c(CN3CCCCC3)c2)cc1	-1	4	-4	5	2	3	.
Cc1cc(C)c(S(=O)(=O)/N=C2/C=C(Sc3ncn[nH]3)C(=O)c3ccccc32)cc1C	81*	43*	6	20*	22	30*	5
COc1ccc(N2CC(C(=O)N/N=C/c3c[nH]c4ccccc34)CC2=O)cc1 (stereo not given)	-3	4	0	1	3	-3	.
COc1ccc(NC(=O)Nc2c[nH]c(=O)[nH]c2=O)cc1	-3	-2	-1	1	-3	15*	-1
CCOC(=S)SCC(=O)Nc1nc(-c2ccccc2)cs1	26*	-11	1	-13	5	25*	25*
COc1ccc(NC(=O)OCCN2CCCC23CCC(c2ccccc2)CC3)cc1 (stereo not given)	0	0	.	8	.	.	.
O=C(O)CC(SCC(=O)Nc1ccc(Cl)c(S(=O)(=O)N2CCOCC2)c1)C(=O)O (stereo not given)	43*	-10	7	-10	-5	21*	5
COc1ccc(-c2nnc(SCC(=O)NN=Cc3c(O)ccc4ccccc34)n2-c2ccc(OC)cc2)cc1	-5	7	.	13	.	.	.
COC(=O)[C@]12C[C@H](CC(=O)NCc3ccc(OC)c(OC)c3)C(=O)N(Cc3ccccc3)C1=C[C@H](C(C)(C)C)O[C@@H]2C	-2	1	2	2	.	.	.
COc1ccc2ccccc2c1CN1CCN(c2ncc(Cc3ccccc3)cn2)CC1	2	-2	1	-3	.	.	.
C=CCSC1=C(C#N)C(c2ccccc2C)CC(=O)N1 (stereo not given)	7	-5	-1	2	5	-2	.
COc1ccc(C2C(C#N)=C(N)Oc3c2c(C)nn3-c2ccccc2)cc1Cn1nc(C)c([N+](=O)[O-])c1C (stereo not given)	3	14	-2	10	3	42*	8
Cc1cc(C)cc(NC(=S)/C(=C(\[O-])c2ccc(Cl)s2)[n+]2cccc(C)c2)c1	1	3	1	1	-10	90*	-4
C#CCN1CC(N(C)CCOC(=O)c2ccc(OC)c(OC)c2)CS1(=O)=O (stereo not given)	-6	5	.	-2	.	.	.
SMILES	PRMT1 inh	ABHD4 inh	TCR CD3 inh	SIAE primary	HTRA1 inhibitor	PAD4 FP inh	PAD4 FP conf
Cc1nn(Cc2ccccc2)c2c1C(c1ccncc1)C(C#N)=C(N)O2 (stereo not given)	0	0	0	8	9	-4	.
COc1ccc(C2CC(c3cccs3)=Nc3ccccc3S2)cc1 (stereo not given)	83*	3	-4	3	-15	21*	2
O=C1N/C(=C/c2ccc(N3CCOCC3)o2)C(=O)N1c1ccccc1	46*	-10	-5	-1	2	119*	4
COc1ccccc1N1CCN(C(=O)c2coc(=O)c(Br)c2)CC1	0	7	14	-2	2	34*	-1
CCN(CC)S(=O)(=O)c1ccc(Cl)c(C(=O)Nc2cc(C)nn2-c2ccccc2C(F)(F)F)c1	.	.	.	.	.	18*	-3
O=C1c2ccccc2C(=O)C12OC2c1ccc(Cl)cc1Cl (stereo not given)	5	-2	-5	-2	3	36*	40*
NC(=O)CC1Nc2cccc3cccc(c23)NC1=O (stereo not given)	12	19	16	13	19	-3	.
CCOC(=O)N1CCN(C(=O)CSc2nnc(C3COc4ccccc4O3)o2)CC1 (stereo not given)	4	2	0	5	1	-3	.
Cc1cccn2c(=O)c3cc(C#N)c(=NC(=O)c4ccco4)n(Cc4ccco4)c3nc12	12	2	7	-11	4	-3	.
O=S1(=O)c2ccc(Br)cc2OC[C@@H](Cc2ccccc2)N1Cc1cn(CCC2OCCO2)nn1	0	-10	.	1	.	.	.
COC(=O)[C@H](CC(C)C)N1Cc2nnn(Cc3ccccc3)c2-c2ccccc2S1(=O)=O	-6	-1	.	-2	.	.	.
O=C1CSC2(C(=O)N3CCCc4cccc2c43)N1c1cccc(C(F)(F)F)c1 (stereo not given)	.	.	.	.	-8	18*	8
CCc1ccc2[nH]c(=O)c(CN(CCN(CC)CC)C(=S)NCc3ccco3)cc2c1	0	5	-1	4	-14	-2	.
FC(F)Oc1ccc(NC(=S)NCc2ccccc2)cc1	1	-2	1	4	-2	5	.
CCc1nnc(N/N=C/c2ccccc2F)n1N	3	4	-1	0	-9	43*	5
COC(=O)c1cccc(-n2sc3ccccc3c2=O)c1	98*	2	-8	6	6	55*	47*
COC(=O)[C@]12C[C@H](CC(=O)NCC34CC5CC(CC(C5)C3)C4)C(=O)N(CCC3=CCCCC3)C1=C[C@H](C1CCCC1)O[C@@H]2C	2	4	.	1	.	.	.
O=[N+]([O-])c1ccc2nc(-c3ccccc3)n(OCc3ccc(Cl)cc3)c2c1	0	5	5	-7	-5	84*	4
COc1ccc(/C=C/C(=O)N(C)C2CCS(=O)(=O)C2)cc1OC (stereo not given)	0	5	4	1	-4	15*	-5
CCCCCCCCN1C(=O)[C@@H](CC(=O)NCc2cccs2)C[C@@]2(C(=O)OC)C1=C[C@H](COCc1ccccc1)O[C@@H]2C	2	-9	.	-2	.	.	.
O=C(O)c1ccc2c3c(ncnc13)-c1ccccc1C2=O	.	.	.	.	.	85*	68*
